Results published in ChEMBL document CHEMBL1130097, “Synthesis and anti-HIV-1 activity of a series of 1-alkoxy-5-alkyl-6-(arylthio)uracils” (J Med Chem, 1997).

Columns and labels:
[1] = tested on: Human immunodeficiency virus 1; assay: Concentration required to achieve 50% protection of CEM-SS cells against the cytopathic effect of HIV-1.; type: functional, organism-based; conditions: Human immunodeficiency virus 1, CEM-SS
CEM-SS [2] = assay: Cytotoxic concentration required to reduce the viability of mock infected CEM-SS cells by 50%.; type: functional; conditions: Homo sapiens
[3] = (§1) Selectivity Index measured as ratio of CC50 to that of EC50.; type: functional, CCRF-CEM
CEM-SS [4] = assay: Cytotoxic concentration required to reduce the viability of mock infected CEM-SS by 50%.; type: functional; conditions: Homo sapiens
CEM-V [5] = assay: Cytotoxic concentration required to reduce the viability of mock-infected CEM-V cells by 50%; type: functional; conditions: Homo sapiens
CEM-V [6] = assay: Inhibition of HIV-1 replication in CEM-V cells; type: functional, cell-based; conditions: Homo sapiens
[7] = as §1; type: functional
CCRF-CEM [8] = assay: Effective concentration for inhibition of […] replication in CEM cells.; type: functional, cell-based; conditions: Homo sapiens
CCRF-CEM [9] = assay: Cytotoxic concentration for inhibition of […] replication in CEM cells.; type: functional; conditions: Homo sapiens
[10] = tested on: Avian myeloblastosis virus; assay: Inhibitory effect on recombinant AMV reverse transcriptase (Avian Myeloblastosis Virus, AMV); type: functional
In short: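 Recombinant RT (0.05 unit each of HIV-1, AMV or Mo-MuLV enzyme) in 50 mM Tris-HCl pH 7.8, 50 mM KCl, 30 mM MgCl2, 1 mM DTT, 0.01% Triton X-100, with poly r(A)d(T)12-18 template and [3H]dTTP. Compounds added from DMSO (final below 1%), 1 h at 37 °C. Stopped with cold 20% TCA; precipitate counted.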

[11] = Cytotoxic concentration for inhibition of HIV-1 replication in human peripheral Blood mononuclear cells.(PBMCs); type: functional
[12] = tested on: Avian myeloblastosis virus; assay: Inhibitory effect on recombinant AMV reverse transcriptase; type: functional
In short: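 Recombinant RT (0.05 unit of HIV-1, AMV or Mo-MuLV) in 50 mM Tris-HCl pH 7.8, 50 mM KCl, 30 mM MgCl2, 1 mM DTT and 0.01% Triton X-100. Template poly r(A)d(T)12-18 (5.0 μg) with 0.5 μCi [3H]dTTP. Compound added in DMSO (final below 1%), 1 h at 37 °C. Reaction stopped with cold 20% TCA and precipitate counted. […] Means of at least three independent experiments run in duplicate.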

[13] = Effective concentration for inhibition of HIV-1 replication in human peripheral Blood mononuclear cells.(PBMCs); type: functional
In short: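 PBMCs from healthy seronegative donors were isolated on Ficoll-Hypaque and stimulated 24 h with PHA (10 μg/mL). Cells at 1×10^6 cells/mL were infected with HIV-1 HTLV-IIIB at MOI 0.01, with 2-h adsorption followed by three washes. Culture was in RPMI 1640 with IL-2 (2 U/mL) and 10% FBS with compound at 37 °C, split 1:2 with fresh drug on days 4 and 8. On day 12, supernatant p24 was measured by ELISA in triplicate. […] Means of two independent experiments run in duplicate.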

[14] = Selectivity Index measured as ratio of CC50 to that of EC50 in PBMCs; type: functional
In short: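 HIV-1 (HTLV-IIIB) in PHA-stimulated PBMCs from healthy seronegative donors. Cells were infected at MOI 0.01 for 2 h, washed, then grown with compound in RPMI 1640 with IL-2 and 10% FBS at 37 °C. Cultures were split 1:2 with fresh compound on days 4 and 8. p24 was read by ELISA on day 12. Cytotoxicity was measured by [3H]thymidine incorporation. SI = CC50/EC50, means of two independent experiments in duplicate.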

SMILES | EC50 [1] [µM] | CC50 (CEM-SS [2]) [µM] | Selectivity index [3] | further results
Cc1cc(C)cc(Sc2c(C(C)C)c(=O)[nH]c(=O)n2OCCCO)c1 | 0.19 | 75 | 395 | –
CCc1c(Sc2cc(C)cc(C)c2)n(OCCOC)c(=O)[nH]c1=O | 1.97 | 136 | 69 | –
CC(C)c1c(Sc2ccccc2)n(OCCCO)c(=O)[nH]c1=O | 19 | 170 | 8.9 | –
Cc1cc(C)cc(Sc2c(C)c(=O)[nH]c(=O)n2OCc2ccccc2)c1 | 10.1 | > 200 | >20 | –
CCc1c(Sc2cc(C)cc(C)c2)n(OCc2ccccc2)c(=O)[nH]c1=O | 5.77 | > 200 | >35 | –
COCCOn1c(Sc2cc(C)cc(C)c2)c(C(C)C)c(=O)[nH]c1=O | 0.43 | 96 | 223 | –
CCCOn1c(Sc2cc(C)cc(C)c2)c(CC)c(=O)[nH]c1=O | 0.35 | 54 | 154 | –
CCCc1c(Sc2cc(C)cc(C)c2)n(OCc2ccccc2)c(=O)[nH]c1=O | 10.3 | 114 | 11 | –
Cc1cc(C)cc(Sc2c(C3CC3)c(=O)[nH]c(=O)n2OCCc2ccccc2)c1 | 6.03 | 43 | 7.1 | –
Cc1cc(C)cc(Sc2c(C)c(=O)[nH]c(=O)n2OCCc2ccccc2)c1 | 3.08 | – | >39 | CC50 (CEM-SS [4]): > 121 µM
O=c1[nH]cnc2c1ncn2[C@H]1CC[C@@H](CO)O1 [DIDANOSINE] | – | – | – | CC50 (CEM-V [5]): > 10 µM; EC50 (CEM-V [6]): 2.8 µM; Selectivity index [7]: > 3.6
CCCOn1c(Sc2ccccc2)c(C(C)C)c(=O)[nH]c1=O | 6.75 | 75 | 11 | –
CCCCOn1c(Sc2cc(C)cc(C)c2)c(C(C)C)c(=O)[nH]c1=O | 0.42 | 30 | 71 | –
CCCOn1c(Sc2cccc(F)c2)c(C(C)C)c(=O)[nH]c1=O | 1.9 | 72 | 38 | –
Cc1cccc(Sc2c(C(C)C)c(=O)[nH]c(=O)n2OCCCO)c1 | 4.7 | 118 | 28 | –
CCCOn1c(Sc2cc(F)cc(F)c2)c(C(C)C)c(=O)[nH]c1=O | 2.39 | > 200 | >84 | –
CCCOn1c(Sc2cccc(C)c2)c(C(C)C)c(=O)[nH]c1=O | 0.98 | 40 | 41 | –
Cc1cc(C)cc(Sc2c(C3CC3)c(=O)[nH]c(=O)n2OCc2ccccc2)c1 | 15.9 | > 200 | >13 | –
CCCc1c(Sc2cc(C)cc(C)c2)n(OCCc2ccccc2)c(=O)[nH]c1=O | 0.7 | 29 | 41 | –
CC(C)c1c(Sc2cccc(F)c2)n(OCCCO)c(=O)[nH]c1=O | – | 3.4 | – | –
Cc1cc(C)cc(Sc2c(C3CC3)c(=O)[nH]c(=O)n2OCCCO)c1 | 15.1 | 128 | 8.5 | –

SMILES | EC50 [1] [µM] | CC50 (CEM-SS [2]) [µM] | Selectivity index [3] | further results
Cc1c(Sc2ccccc2)n(COCCO)c(=O)[nH]c1=O [HEPT] | – | – | 48 | EC50 (CCRF-CEM [8]): 8.3 µM; CC50 (CCRF-CEM [9]): 400 µM
CCCOn1c(Sc2ccc(C)cc2)c(C(C)C)c(=O)[nH]c1=O | – | – | – | CC50 (CEM-SS [4]): 69 µM
CCc1c(Sc2cc(C)cc(C)c2)n(OCCc2ccccc2)c(=O)[nH]c1=O | 0.46 | 36 | 78 | –
Cc1cc(C)cc(Sc2c(C(C)C)c(=O)[nH]c(=O)n2OCCc2ccccc2)c1 | 0.49 | 15 | 31 | –
CCCc1c(Sc2cc(C)cc(C)c2)n(OCCCO)c(=O)[nH]c1=O | 8.22 | 107 | 13 | –
O=C(O)P(=O)(O)O [FOSCARNET SODIUM] | – | – | – | IC50 [10]: 9.31 µM
CCCOn1c(Sc2ccccc2C)c(C(C)C)c(=O)[nH]c1=O | 13.9 | 41 | 2.9 | –
CCCOn1c(Sc2cc(C)cc(C)c2)c(C2CC2)c(=O)[nH]c1=O | 6.12 | 30 | 4.9 | –
CCCOn1c(Sc2cc(C)cc(C)c2)c(C)c(=O)[nH]c1=O | 0.93 | 64 | 69 | –
Cc1cccc(CCOn2c(Sc3cc(C)cc(C)c3)c(C(C)C)c(=O)[nH]c2=O)c1 | 0.84 | 13 | 15 | –
Cc1cc(C)cc(Sc2c(C)c(=O)[nH]c(=O)n2OCCCO)c1 | 5.55 | 140 | 25 | –
CCc1c(Sc2cc(C)cc(C)c2)n(OCCCO)c(=O)[nH]c1=O | 0.54 | 123 | 228 | –
CCCOn1c(Sc2cc(C)cc(C)c2)c(C(C)C)c(=O)[nH]c1=O | 0.064 | – | – | CC50 [11]: 70 µM; IC50 [12]: > 100 µM; CC50 (CEM-SS [4]): 33 µM; EC50 [13]: 0.15 µM
CCCCOn1c(Sc2cc(C)cc(C)c2)c(CC)c(=O)[nH]c1=O | 0.97 | 40 | 41 | –
CC(C)c1c(Sc2cc(F)cc(F)c2)n(OCCCO)c(=O)[nH]c1=O | 7.52 | 150 | 20 | –
Nc1ccn([C@H]2CC[C@@H](CO)O2)c(=O)n1 [ZALCITABINE] | 0.19 | > 10 | >53 | –
CCCOn1c(Sc2cc(C)cc(C)c2)c(CCC)c(=O)[nH]c1=O | 2.57 | 45 | 18 | –
Cc1cn([C@H]2C[C@H](N=[N+]=[N-])[C@@H](CO)O2)c(=O)[nH]c1=O [ZIDOVUDINE] | 0.0045 | > 1 | >220 | Selectivity index [14]: 16556; CC50 [11]: 149 µM; EC50 [13]: 0.009 µM
Cc1cc(C)cc(Sc2c(C(C)C)c(=O)[nH]c(=O)n2OCc2ccccc2)c1 | 8.45 | 24 | 2.8 | –
Cc1cc(C)cc(Sc2c(C(C)C)c(=O)[nH]c(=O)n2OCCOc2ccccc2)c1 | 0.46 | 16 | 35 | –
